From ChEMBL document CHEMBL3779771, “Chiral Dihydrobenzofuran Acids Show Potent Retinoid X Receptor-Nuclear Receptor Related 1 Protein Dimer Activation” (J Med Chem, 2016)
Calls of active or inactive are those of the source. The rule behind the calls is not given here.

Experiments:
[1] = biological target: T1, Retinoic acid receptor RXR-alpha (Homo sapiens) (UniProt P19793); experiment: Agonist activity at histidine-tagged ligand binding domain of human RXRalpha expressed in Escherichia coli BL21 (DE3) by luciferase reporter gene assay relative to bexarotene
T1 sequence (whole entry): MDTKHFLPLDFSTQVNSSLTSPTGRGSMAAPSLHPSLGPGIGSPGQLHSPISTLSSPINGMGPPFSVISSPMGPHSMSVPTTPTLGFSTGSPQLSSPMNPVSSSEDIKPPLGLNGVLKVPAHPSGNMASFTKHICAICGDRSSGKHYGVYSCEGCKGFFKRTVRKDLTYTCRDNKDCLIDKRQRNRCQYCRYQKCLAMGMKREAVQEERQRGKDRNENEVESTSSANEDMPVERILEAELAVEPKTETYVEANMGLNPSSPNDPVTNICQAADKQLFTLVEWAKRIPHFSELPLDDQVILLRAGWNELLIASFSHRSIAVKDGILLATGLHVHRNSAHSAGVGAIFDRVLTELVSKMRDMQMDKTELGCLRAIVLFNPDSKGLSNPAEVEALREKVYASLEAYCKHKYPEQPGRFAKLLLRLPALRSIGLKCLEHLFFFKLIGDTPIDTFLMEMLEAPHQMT

[2] = biological target: T2, Nuclear receptor subfamily 4 group A member 2/Retinoic acid receptor RXR-alpha (Homo sapiens, UniProt P19793+P43354); experiment: Agonist activity at Renilla luciferase/GFP2-tagged RXRalpha/Nurr1 (unknown origin) expressed in HEK293T cells by BRET2 assay relative to bexarotene; type: cell-based; conditions: HEK-293T
T2 sequence (P43354 whole entry, one chain of several): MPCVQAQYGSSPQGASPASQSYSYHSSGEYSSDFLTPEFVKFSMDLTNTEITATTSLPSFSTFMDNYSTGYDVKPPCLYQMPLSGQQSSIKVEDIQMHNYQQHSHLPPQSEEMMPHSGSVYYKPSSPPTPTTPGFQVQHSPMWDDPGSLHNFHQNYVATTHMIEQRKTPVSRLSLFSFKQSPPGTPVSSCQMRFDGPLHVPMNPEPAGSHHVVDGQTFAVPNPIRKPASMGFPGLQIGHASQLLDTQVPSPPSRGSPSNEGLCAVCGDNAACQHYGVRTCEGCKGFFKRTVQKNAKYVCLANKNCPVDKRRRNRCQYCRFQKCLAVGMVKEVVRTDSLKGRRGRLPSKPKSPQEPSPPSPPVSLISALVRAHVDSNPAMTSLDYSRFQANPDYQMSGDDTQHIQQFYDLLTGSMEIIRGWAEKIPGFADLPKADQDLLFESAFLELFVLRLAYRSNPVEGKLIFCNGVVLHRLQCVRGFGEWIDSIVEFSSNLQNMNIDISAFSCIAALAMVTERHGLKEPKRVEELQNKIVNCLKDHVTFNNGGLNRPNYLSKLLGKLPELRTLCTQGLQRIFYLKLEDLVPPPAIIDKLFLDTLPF
Summary of the method: (§1)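 BRET2 assay with RXR and Nurr1 receptors tagged with GFP and Renilla luciferase, run in whole cells. Potency is given as pEC50, the negative log of molar EC50. Agonist efficacy is expressed relative to bexarotene, set at 100%. Values are mean ± SD of at least three independent experiments.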

[3] = biological target: T1, Retinoic acid receptor RXR-alpha (Homo sapiens); experiment: Agonist activity at Renilla luciferase/GFP2-tagged RXRalpha homodimer (unknown origin) expressed in HEK293T cells by BRET2 assay relative to bexarotene; type: cell-based; conditions: HEK-293T; summary of the method: as §1
[4] = biological target: T2, Nuclear receptor subfamily 4 group A member 2/Retinoic acid receptor RXR-alpha; experiment: Agonist activity at Renilla luciferase/GFP2-tagged RXRalpha/Nurr1 (unknown origin) expressed in HEK293T cells by BRET2 assay; type: cell-based, HEK-293T
[5] = biological target: T3, Retinoic acid receptor RXR-alpha (Homo sapiens, UniProt P19793); experiment: Agonist activity at Renilla luciferase/GFP2-tagged RXRalpha homodimer (unknown origin) expressed in HEK293T cells by BRET2 assay; type: cell-based, HEK-293T
T3 sequence (P19793 whole entry): T1 sequence (whole entry)

[6] = biological target: T3, Retinoic acid receptor RXR-alpha; experiment: (§2) Agonist activity at histidine-tagged ligand binding domain of human RXRalpha expressed in Escherichia coli BL21 (DE3) by luciferase reporter gene assay
[7] = biological target: T4, Estrogen receptor (Homo sapiens) (UniProt P03372); experiment: Activation of estrogen receptor (unknown origin)
T4 sequence (whole entry): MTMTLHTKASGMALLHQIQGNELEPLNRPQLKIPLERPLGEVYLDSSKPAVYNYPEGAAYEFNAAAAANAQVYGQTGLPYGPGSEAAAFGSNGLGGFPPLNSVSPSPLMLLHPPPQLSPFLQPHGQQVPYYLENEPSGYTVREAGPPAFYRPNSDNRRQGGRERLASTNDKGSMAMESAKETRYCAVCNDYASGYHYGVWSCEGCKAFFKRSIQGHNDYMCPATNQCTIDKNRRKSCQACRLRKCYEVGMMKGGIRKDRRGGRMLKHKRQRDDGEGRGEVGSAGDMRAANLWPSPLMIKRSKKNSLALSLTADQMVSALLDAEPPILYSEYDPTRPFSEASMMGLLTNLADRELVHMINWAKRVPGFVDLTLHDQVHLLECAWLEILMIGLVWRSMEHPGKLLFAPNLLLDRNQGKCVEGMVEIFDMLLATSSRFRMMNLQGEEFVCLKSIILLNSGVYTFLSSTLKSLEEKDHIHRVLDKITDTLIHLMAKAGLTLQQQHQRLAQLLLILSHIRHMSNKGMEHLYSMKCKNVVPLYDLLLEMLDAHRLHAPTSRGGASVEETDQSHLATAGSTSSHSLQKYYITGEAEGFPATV

[8] = biological target: Retinoic acid receptor (Homo sapiens) (UniProt P13631+P10826+P10276); experiment: Activation of RAR (unknown origin); type: protein assay
Retinoic acid receptor (Homo sapiens), sequence (P10276 whole entry, looked up): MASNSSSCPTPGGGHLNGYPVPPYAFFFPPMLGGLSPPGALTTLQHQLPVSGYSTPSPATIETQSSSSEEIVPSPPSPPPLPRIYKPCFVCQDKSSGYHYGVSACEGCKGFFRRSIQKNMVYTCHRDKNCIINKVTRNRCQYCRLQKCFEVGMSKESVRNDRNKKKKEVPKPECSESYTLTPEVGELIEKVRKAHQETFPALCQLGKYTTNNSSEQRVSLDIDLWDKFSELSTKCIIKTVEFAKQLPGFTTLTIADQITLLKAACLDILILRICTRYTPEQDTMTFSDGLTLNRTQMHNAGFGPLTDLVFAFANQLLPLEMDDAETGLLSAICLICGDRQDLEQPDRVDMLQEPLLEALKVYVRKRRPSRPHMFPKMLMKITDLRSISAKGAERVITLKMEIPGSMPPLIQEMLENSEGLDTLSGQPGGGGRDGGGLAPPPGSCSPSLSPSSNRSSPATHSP
Retinoic acid receptor (Homo sapiens), sequence (P10826 whole entry, looked up): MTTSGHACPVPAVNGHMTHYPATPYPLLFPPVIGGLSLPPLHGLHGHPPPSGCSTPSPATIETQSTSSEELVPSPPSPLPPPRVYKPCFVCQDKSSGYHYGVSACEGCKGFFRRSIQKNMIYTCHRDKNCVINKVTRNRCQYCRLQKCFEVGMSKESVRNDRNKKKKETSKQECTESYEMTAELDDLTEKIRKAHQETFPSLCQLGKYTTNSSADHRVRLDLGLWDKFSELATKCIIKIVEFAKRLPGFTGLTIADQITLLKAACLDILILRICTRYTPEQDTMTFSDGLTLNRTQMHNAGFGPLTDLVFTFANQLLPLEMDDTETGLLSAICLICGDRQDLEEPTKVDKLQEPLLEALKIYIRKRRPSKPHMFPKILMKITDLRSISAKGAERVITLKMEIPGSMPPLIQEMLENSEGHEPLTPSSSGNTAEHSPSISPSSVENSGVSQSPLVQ
Retinoic acid receptor (Homo sapiens), sequence (P13631 whole entry, looked up): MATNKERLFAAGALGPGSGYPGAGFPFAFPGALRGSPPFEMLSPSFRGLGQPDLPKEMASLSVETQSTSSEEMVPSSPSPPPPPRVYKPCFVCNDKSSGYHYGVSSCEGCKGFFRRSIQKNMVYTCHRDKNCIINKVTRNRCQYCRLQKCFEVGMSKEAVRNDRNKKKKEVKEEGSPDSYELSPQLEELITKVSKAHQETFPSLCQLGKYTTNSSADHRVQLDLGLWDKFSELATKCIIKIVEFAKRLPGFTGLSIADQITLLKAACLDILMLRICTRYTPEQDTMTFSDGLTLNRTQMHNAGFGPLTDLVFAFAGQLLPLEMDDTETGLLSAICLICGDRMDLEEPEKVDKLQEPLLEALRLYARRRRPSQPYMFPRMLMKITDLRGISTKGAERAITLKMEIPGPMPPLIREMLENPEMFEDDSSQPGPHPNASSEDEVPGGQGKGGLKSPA

[9] = biological target: T1, Retinoic acid receptor RXR-alpha (Homo sapiens); experiment: as §2
Homo sapiens = species on record: Homo sapiens; experiment: Selectivity ratio of EC50 for Renilla luciferase/GFP2-tagged RXRalpha homodimer (unknown origin) to EC50 for Renilla luciferase/GFP2-tagged RXRalpha/Nurr1 (unknown origin)

Efficacy [1]	Efficacy [2]	Efficacy [3]	EC50 [4]	EC50 [5]	EC50 [6]	Activity [7]	Activity [8]	pEC50 [9]	Ratio EC50 (Homo sapiens)	Structure (SMILES)
94%	96%	80%	12.6 nM	15.8 nM	20 nM					CC1(C)CCC(C)(C)c2cc3c(cc21)O[C@@H]1CCCC[C@]31c1ccc(C(=O)O)cc1
47%					126 nM	inactive	inactive			CC1(C)CCC(C)(C)c2cc3c(cc21)O[C@H]1CCCCC[C@@]31c1ccc(C(=O)O)cc1 (racemic)
65%					25.1 nM	inactive	inactive			CC1(C)CCC(C)(C)c2cc3c(cc21)OC1CCCC31c1ccc(C(=O)O)cc1 (racemic)
								inactive		CC1(C)CCC(C)(C)c2cc3c(cc21)OC1CCCCC31c1ccc(O)cc1 (racemic)
88%					50.1 nM	inactive	inactive			CC1(C)CCC(C)(C)c2cc3c(cc21)OC1CCCCC31c1ccc(C(=O)O)c(F)c1 (racemic)
								inactive		CC1(C)CCC(C)(C)c2cc3c(cc21)O[C@H]1CCCCC[C@]31c1ccc(C(=O)O)cc1 (racemic)
	92%	inactive	> 3160 nM					inactive		CC1(C)CCC(C)(C)c2cc3c(cc21)O[C@H]1CCCC[C@@]31c1ccc(C(=O)O)cc1
96%					50.1 nM	inactive	inactive			CC1(C)CCC(C)(C)c2cc3c(cc21)OC1CCCCC31c1ccc(C(=O)O)cc1 (racemic)
59%	49%	inactive	501 nM		1000 nM					CC1(C)CCC(C)(C)c2cc3c(cc21)O[C@H]1CCC[C@@]31c1ccc(C(=O)O)cc1
119%	111%	85%	12.6 nM	25.1 nM	6.31 nM				3	CC1(C)CCC(C)(C)c2cc3c(cc21)O[C@@H]1CCC[C@]31c1ccc(C(=O)O)cc1
